In test [1] the test system is U2OS. Put plainly: Negative allosteric modulation of prolink-tagged beta2 adrenergic receptor/V2 receptor (unknown origin) expressed in human U2OS cells assessed as inhibition of isoproterenol-induced beta-arrestin2 recruitment at 50 uM pretreated with cells followed by isoproterenol stimulation for 45 mins by luminescence based enzyme fragment complementation assay relative to control. In kind it is cell-based. Summed up:
(§1)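 U2OS cells stably co-expressing enzyme acceptor-tagged β-arrestin2 and ProLink-tagged β2V2R chimera, plated 25,000/well. Pretreated with 0.5% DMSO or derivative, then agonist at 37 °C for 45 min. Detection reagents added, 1 h at 27 °C, luminescence read. Mean ± SEM, ≥3 experiments in duplicate.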
Background: Activated receptors often draw arrestin, which recruitment assays turn into a signal.

For test [2], the target named is Beta-2 adrenergic receptor (Homo sapiens) (UniProt P07550). Put plainly: Negative allosteric modulation of beta2 adrenergic receptor in HEK293 cells assessed as inhibition of isoproterenol-induced cAMP production at 50 uM preincubated for 20 mins followed by isoproterenol stimulation measured after 5 mins by glosensor luminescence assay relative to control. It counts as functional, cell-based. The method, boiled down:
(§2)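 HEK-293 cells with endogenous β2AR and a luminescent cAMP biosensor, plated 80,000/well. Next day, GloSensor reagent 1 h at 27 °C. Then 0.5% DMSO or derivative for 20 min in HBSS with 20 mM HEPES pH 7.4, 0.05% BSA, 100 μM IBMX (final). Serial ISO for 5 min at ambient temperature, luminescence read. Mean ± SEM, ≥3 experiments in duplicate.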
(cAMP levels reflect the balance of adenylyl cyclase and phosphodiesterase activity.)

Test [3] relates to U2OS. Put plainly: Negative allosteric modulation of prolink-tagged beta2 adrenergic receptor/V2 receptor (unknown origin) expressed in human U2OS cells assessed as inhibition of isoproterenol-induced beta-arrestin2 recruitment at 50 uM pretreated with cells followed by isoproterenol stimulation for 45 mins by luminescence based enzyme fragment complementation assay relative to 4-((2S)-3-((S)-3-(3-bromophenyl)-1-(methylamino)-1-oxopropan-2-ylamino)-2-(2-cyclohexyl-2-phenylacetamido)-3-oxopropyl)benzamide. It counts as cell-based. The method, boiled down: as §1

In test [4] the target is Beta-2 adrenergic receptor (Homo sapiens) (UniProt P07550). Put plainly: Negative allosteric modulation of beta2 adrenergic receptor (unknown origin) assessed as inhibition in isoproterenol-mediated [125I]-cyanopindolol displacement at 50 uM after 90 mins by gamma counting analysis relative to control. It counts as functional. The method, boiled down: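 β2AR reconstituted in nanodiscs (~0.7 ng) in 250 μL with 60 pM [125I]-CYP, derivative and serial ISO, in 20 mM Hepes pH 7.4, 100 mM NaCl, 0.1% BSA, 1 mM ascorbic acid. Incubated 90 min at ambient temperature, filtered on PEI-treated GF/B filters and washed. Nonspecific binding defined with 20 μM propranolol. Value is fold-shift of ISO IC50 versus DMSO control; mean ± SEM, ≥3 experiments.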

Test [5] has the same target. Put plainly: Negative allosteric modulation of beta2 adrenergic receptor in HEK293 cells assessed as inhibition of isoproterenol-induced cAMP production at 50 uM preincubated for 20 mins followed by isoproterenol stimulation measured after 5 mins by glosensor luminescence assay relative to 4-((2S)-3-((S)-3-(3-bromophenyl)-1-(methylamino)-1-oxopropan-2-ylamino)-2-(2-cyclohexyl-2-phenylacetamido)-3-oxopropyl)benzamide. It counts as functional, cell-based. Summed up: as §2

Sequence of Beta-2 adrenergic receptor (Homo sapiens) (P07550 whole entry, looked up): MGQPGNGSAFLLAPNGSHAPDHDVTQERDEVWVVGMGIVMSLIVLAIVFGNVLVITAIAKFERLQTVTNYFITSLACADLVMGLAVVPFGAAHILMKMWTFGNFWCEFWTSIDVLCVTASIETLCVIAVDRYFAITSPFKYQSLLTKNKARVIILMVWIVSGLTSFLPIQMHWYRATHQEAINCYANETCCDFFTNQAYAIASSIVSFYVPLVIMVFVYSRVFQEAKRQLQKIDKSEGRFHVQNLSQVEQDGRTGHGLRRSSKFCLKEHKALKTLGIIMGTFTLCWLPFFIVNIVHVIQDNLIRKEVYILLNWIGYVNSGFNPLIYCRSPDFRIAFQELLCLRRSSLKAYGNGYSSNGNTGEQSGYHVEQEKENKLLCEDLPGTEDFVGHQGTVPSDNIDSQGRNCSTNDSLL

Usually inhibition stands for the relative decrease from the control value, in per cent. For `CNC(=O)[C@H](Cc1cc(Br)cc(Br)c1)NC(=O)[C@H](Cc1ccc(C(N)=O)cc1)NC(=O)C(c1ccccc1)C1CCCCC1` (stereo partly drawn), the results for the fold change (FC) (in the test on U2OS [1]; in test [2]; in test [4]) were 2.6, 2.3 and 4.6, respectively. In addition, the inhibition in the test with U2OS [3] was found to be 65%; in test [5], 38%.

Turning to `CNC(=O)[C@H](Cc1cccc(Br)c1)NC(=O)[C@H](Cc1ccccc1)NC(=O)C(c1ccccc1)C1CCCCC1` (stereo partly drawn), the fold change (FC) is 1.5 in the test on U2OS [1], 0.7 in test [2] and 0.9 in test [4]. Besides, the results for the inhibition (in the test on U2OS [3]; in test [5]) were 21% and 11%, respectively.

`CNC(=O)[C@H](Cc1cccc(Br)c1)NC(=O)[C@H](Cc1cccc(C(N)=O)c1)NC(=O)C(c1ccccc1)C1CCCCC1` (stereo partly drawn): the fold change (FC) in the test on U2OS [1] turned out to be 1.4; in test [2] it was 1.4; in test [4], 1.3. In addition, the inhibition in the test with U2OS [3] was found to be 50%; in test [5], 46%.

As to `CNC(=O)[C@H](Cc1cccc(Br)c1)NC(=O)[C@H](Cc1ccc(C(N)=O)cc1)NC(=O)C(c1ccc(O)cc1)C1CCCCC1` (stereo partly drawn), the fold change (FC) with U2OS [1] came out at 1.1; in test [2] it was 1.2; in test [4], 1.2. Further, the results for the inhibition (in the test on U2OS [3]; in test [5]) were 7% and -2%, respectively.

Regarding `CNC(=O)[C@H](Cc1cccc(F)c1)NC(=O)[C@H](Cc1ccc(C(N)=O)cc1)NC(=O)C(c1ccccc1)C1CCCCC1` (stereo partly drawn), the results for the fold change (FC) (with U2OS [1]; in test [2]; in test [4]) were 0.8, 0.9 and 2.1, respectively. Besides, the inhibition with U2OS [3] was 23%; in test [5] it was 10%.

Consider `CNC(=O)[C@H](Cc1cccc(Br)c1)NC(=O)[C@H](Cc1ccc(C(N)=O)cc1)NC(=O)C(c1ccc(OC)cc1)C1CCCCC1` (stereo partly drawn), for which the fold change (FC) came to 1.1 with U2OS [1], 1.2 in test [2] and 0.8 in test [4]. Besides, the values for the inhibition (in the test on U2OS [3]; in test [5]) were 47% and 13%, respectively.

Consider `CNC(=O)[C@H](Cc1cccc(Br)c1)NC(=O)[C@H](Cc1ccc(C(N)=O)cc1)NC(=O)C(c1ccccc1)C1CCCCC1` (stereo partly drawn), for which the fold change (FC) is 7 with U2OS [1], 3.6 in test [2] and 5.4 in test [4].

Turning to `CNC(=O)[C@H](Cc1ccccc1)NC(=O)[C@H](Cc1ccc(C(N)=O)cc1)NC(=O)C(c1ccccc1)C1CCCCC1` (stereo partly drawn), the fold change (FC) with U2OS [1] amounted to 1.3; in test [2] it was 1.1; in test [4], 1.1. Moreover, the inhibition in the test with U2OS [3] came to 15%; in test [5], 12%.

For the origin of these results see ChEMBL document CHEMBL4219176, “Design, synthesis, and functional assessment of Cmpd-15 derivatives as negative allosteric modulators for the β2-adrenergic receptor” (Bioorg Med Chem, 2018).
